Our source for the IC50 and selectivity ratio values is ChEMBL document CHEMBL1151709, “Antileishmanial constituents of the Panamanian endophytic fungus Edenia sp” (J Nat Prod, 2008).

One series has as its system Leishmania donovani. The experiment in a line: Antileishmanial activity against Leishmania donovani LD-1S/MHOM/SD/00-strain 1S amastigotes. The format is functional, organism-based. An outline of the steps:
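Axenic (cell-free) L. donovani amastigotes; parasite growth and survival read with PicoGreen. Single-concentration screen at 10 μg/mL in duplicate, expressed as % growth versus control; samples at ≤50% growth then tested at […], 0.08, 0.4, 2 and 10 μg/mL to derive IC50. Amphotericin B positive control.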

In a further series the test system is Plasmodium falciparum. Put plainly: Antimalarial activity against Plasmodium falciparum. The format is functional, organism-based. An outline of the steps:
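Run per the authors' earlier protocol with chloroquine as positive control; duplicate wells at 10, 2, 0.4, 0.08 and 0.016 μg/mL.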

The test system of another series is Trypanosoma cruzi. Put plainly: Antitrypanosomal activity against Trypanosoma cruzi. The format is functional, organism-based. The method, boiled down: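 Buckner et al. protocol with nifurtimox as positive control; tested in duplicate at 10, 2, 0.4, 0.08 and 0.016 μg/mL.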
The next series concerns Vero. Put plainly: Cytotoxicity against african green monkey Vero cells by MTT assay. The format is cell-based. The note with it: Chlorocebus sabaeus. (Tetrazolium dyes change colour on reduction, which living cells bring about.)
Series [1] can be described thus: Therapeutic index, ratio of IC50 for african green monkey Vero cells to IC50 for Leishmania donovani LD-1S/MHOM/SD/00-strain 1S amastigotes. The format is cell-based. The note with it: read-out: Ratio IC50. An outline of the steps:
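Therapeutic window calculated as Vero-cell IC50 (MTT cytotoxicity) divided by IC50 against axenic L. donovani amastigotes (PicoGreen growth/survival assay).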

[2] abbreviates: Leishmania donovani, 1S, read-out: IC50.

As to `Oc1cccc2c1[C@@H](O)CCC21Oc2cccc3cccc(c23)O1`, the IC50 in the series with Leishmania donovani (setting [2]) is 8.4 µM; with Plasmodium falciparum, above 10 µM; in the series with Trypanosoma cruzi, 26.5 µM; with Vero, 150 µM. Moreover, the selectivity ratio in series [1] is 18.
Taken in the same sequence, the figures for `O=C1C=CC(=O)C2=C1[C@@H](O)CCC21Oc2cccc3cccc(c23)O1` were 0.62 µM, above 10 µM, above 10 µM, 152 µM and 245.
On to `C[C@@H]1[C@H](O)[C@@H](C)/C=C/C=C/C=C/C=C/C=C/C=C/C=C/[C@H](O[C@@H]2O[C@H](C)[C@@H](O)[C@H](N)[C@@H]2O)C[C@@H]2O[C@](O)(C[C@@H](O)C[C@@H](O)[C@H](O)CC[C@@H](O)C[C@@H](O)CC(=O)O[C@H]1C)C[C@H](O)[C@H]2C(=O)O` [AMPHOTERICIN B], for which, in the series with Leishmania donovani, the IC50 is 0.07 µg/mL.
For `COc1cc2c(c(OC)c1)C(C)=[N+](c1ccc(OC)c3c(OC)cc(C)cc13)[C@@H](C)C2.O=C([O-])C(F)(F)F` [ANCISANCISTROCLADINIUM A], the IC50 with Leishmania donovani (setting [2]) came out at 0.722 µg/mL.
Still for that read-out and setting: under `COc1cc2c(c(OC)c1)C(C)=[N+](c1ccc3cc(C)cc(OC)c3c1O)[C@@H](C)C2.O=C([O-])C(F)(F)F` [ANCISTROCLADINIUM B] stands 1.1 µg/mL.
`CC1CS(=O)(=O)CCN1/N=C/c1ccc([N+](=O)[O-])o1` (centres undefined) [NIFURTIMOX] gave an IC50 in the series with Trypanosoma cruzi of 3 µg/mL.
On to `O=C1CCC2(Oc3cccc4cccc(c34)O2)c2cccc(O)c21` [PALMARUMYCIN CP2], for which the IC50 in the series on Leishmania donovani (setting [2]) was 3.93 µM; in the series on Plasmodium falciparum, above 10 µM; with Trypanosoma cruzi it was 18.5 µM; in the series with Vero, 162 µM. In addition, the selectivity ratio in series [1] turned out to be 41.
For the compound `O=C1CCC2(Oc3cccc4cccc(c34)O2)c2c(O)ccc(O)c21` [PALMARUMYCIN CP17], the IC50 in the series with Leishmania donovani (setting [2]) was 1.34 µM; in the series with Plasmodium falciparum, above 10 µM; in the series on Trypanosoma cruzi it was above 10 µM; in the series on Vero, 174 µM. In series [1], the selectivity ratio turned out to be 130.
For the compound `O=C1C=C[C@]23Oc4ccc(O)c5c4[C@](CCC5=O)(Oc4cccc1c42)O3` [PREUSSOMERIN EG1], the IC50 is 0.12 µM in the series on Leishmania donovani (setting [2]), 16.5 µM in the series with Plasmodium falciparum, above 10 µM with Trypanosoma cruzi and 9 µM in the series on Vero. In series [1], the selectivity ratio was 75.

As a reminder, the IC50 is the concentration at which inhibition is half-maximal.
